Ecoli WT expand: growth inhibitors of E. coli BW25113 wild type; hit rate 0.15% among 98,000; OD600 absorbance; growth inhibition, % at 100 µM;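 active = growth inhibition above about 50% at one test dose, limit read from the data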;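 also: growth measured after 20 h incubation at 37 °C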
Fibroblast inh: blocks proliferation of human lung fibroblasts; LL 47 human lung fibroblast viability, ATP luminescence; hits give low values; viability, % at 10 µM; hit rate 1.1% among 85,000;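 active = viability at or below 50% in the single dose screen; inactive = viability above 50%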;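 also: compound exposure lasted 72 h before the ATP readout; 100% = median luminescence of untreated cell-only wells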
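material = human LL 47 lung fibroblast cells | dosing = compounds added from tenfold dosing solution, 0.1% DMSO final | timing = overnight cell rest, 72 h compound treatment at 37 °C | measured by = CellTiter-Glo luminescence measuring cellular ATP | evaluation = % viability versus median cells-only luminescence | control set = cell-only wells, no compound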
Ecoli tolC: E. coli tolC mutant growth inhibition | E. coli BW25113 tolC mutant growth, OD615 | AID 573 | growth inhibition, % at 10 µM (by protocol) | hit rate 2.2% among 65,000;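 active = growth inhibition at or above a cutoff equal to the mean over every tested compound plus 3 SD, cut at about 60% in these data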;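 also: growth measured after 20 h incubation at 37 °C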
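Test system – E. coli BW25113 ΔtolC::kan, tolC deletion mutant strain · Detection – OD at 615 nm · Buffer or medium – LB with kanamycin 50 µg/mL · Times – 20 h compound exposure of bacteria at 37 °C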
Jurkat tox 60K: cytotoxic compounds reducing Jurkat cell viability; Jurkat E6.1 viability, ATP luminescence, 48 h; inhibition, % at 4 µM; hit rate 1.2% among 56,000; AID 463;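 active = inhibition above the mean inhibition of all tested compounds plus 3 SD, cut at about 28% in these data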
H69AR growth 86K: growth inhibitors of human H69AR lung tumor cells. H69AR lung tumor viability, ATP luminescence, 72 h; hits give low values. viability, % at 10 µM. hit rate 6% among 85,000;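 active = viability at or below 40%; inactive = viability above 40%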;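 also: multidrug resistant small cell line overexpressing MRP-1 efflux transporter; 100% = mean luminescence of untreated control wells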
HUVEC prolif 384: blocks proliferation of human endothelial cells. AID 648. hit rate 1.1% among 86,000. viability, % at 10 µM (by protocol). HUVEC proliferation, CellTiter-Glo luminescence, 72 h; hits give low values;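 active = viability at or below 30%; inactive = viability above 30%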;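 also: 100% = median luminescence of DMSO-only cell control wells on each plate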
Numbers without * were called inactive. Only some compounds are listed: those with a hit (about 6.4% of all), similar ones and a draw of the others.

Results for CC(=O)c1cccc2c(O)c(C3=Nc4ccccc4C3=O)[nH]c12 ?
Fibroblast inh: 61.2; H69AR growth 86K: 1.5*; HUVEC prolif 384: 36.0

What do the screens show for `COc1ccc(C2=Nn3c(nnc3-c3ccccc3OC)SC2)cc1OC`?
Ecoli WT expand: 1.0; Ecoli tolC: 12.5; Jurkat tox 60K: 99.2*

How did Cc1ccc(CSc2nnc(-c3ccco3)n2N)cc1 do in these assays?
Ecoli WT expand: -5.0; Fibroblast inh: 102.8; Ecoli tolC: -4.4; Jurkat tox 60K: -2.2; H69AR growth 86K: 95.2; HUVEC prolif 384: 107.8

How did O=C(NC1(C(F)(F)F)NC(=O)N(C2CCCC2)C1=O)C1CC1 (configuration not stated) do in these assays?
Ecoli WT expand: 2.0; Fibroblast inh: 89.8; Ecoli tolC: -10.7; Jurkat tox 60K: -1.0; H69AR growth 86K: 93.8; HUVEC prolif 384: 98.2

How did COc1cccc(NC(=O)NC2(C(F)(F)F)Oc3ccccc3O2)c1 do in these assays?
Fibroblast inh: 89.3; Ecoli tolC: 16.5; H69AR growth 86K: 23.2*; HUVEC prolif 384: 97.8

What do the screens show for `O=C(Cc1ccccc1)NCC(=O)OCC(=O)c1cccs1`?
Ecoli WT expand: 2.0

Results for CC1=NOC(=O)/C1=C/c1ccc(-c2ccc(Cl)cc2)o1 ?
Ecoli WT expand: 25.0; Fibroblast inh: 8.7*; H69AR growth 86K: 2.5*; HUVEC prolif 384: 55.9

How did COC(=O)c1cn(NC(=O)c2ccc3c(c2)OCO3)c(=O)c2ccccc12 do in these assays?
Ecoli WT expand: 3.0; Fibroblast inh: 97.7; Ecoli tolC: 3.0; H69AR growth 86K: 85.3; HUVEC prolif 384: 101.2

Results for COc1ccccc1N1CCN(Cc2nc(N)nc(Nc3ccc(C)c(Cl)c3)n2)CC1 ?
Ecoli WT expand: 3.0; Ecoli tolC: 69.0*; Jurkat tox 60K: 15.2

How did O=C(NCc1cccnc1)NC1(C(F)(F)F)Oc2ccccc2O1 do in these assays?
Ecoli WT expand: -5.0; Fibroblast inh: 87.6; Ecoli tolC: 1.6; H69AR growth 86K: 27.6*; HUVEC prolif 384: 69.0

How did CN1CCc2c(sc3c2c(=O)n(-c2ccccc2)c2n[nH]c(=S)n32)C1 do in these assays?
Ecoli WT expand: -2.0

What do the screens show for `Cc1sc(NC(=O)c2ccc(Cl)s2)c(C(N)=O)c1C`?
Ecoli WT expand: 1.0; Fibroblast inh: 87.8; Ecoli tolC: 21.1; Jurkat tox 60K: -7.1; H69AR growth 86K: 11.0*; HUVEC prolif 384: 60.0

What do the screens show for `O=C(Nc1ccc(-c2nc3ncccc3o2)cc1)c1ccco1`?
Ecoli WT expand: 8.0; Fibroblast inh: 116.7; Ecoli tolC: 0.0; Jurkat tox 60K: 6.1; H69AR growth 86K: 89.3; HUVEC prolif 384: 101.0

How did CS(=O)(=O)N1CCc2cc(-c3csc(NC(=O)Cc4ccccc4)n3)ccc21 do in these assays?
Fibroblast inh: 101.0; H69AR growth 86K: 79.0; HUVEC prolif 384: 83.5

How did O=C(c1c(Cl)nc2sccn12)N1CCN(c2cccc(Cl)c2)CC1 do in these assays?
Ecoli WT expand: -4.0; Fibroblast inh: 59.5; Ecoli tolC: 34.9; H69AR growth 86K: 19.3*; HUVEC prolif 384: 54.2

How did CCc1ccc(-c2nc(CN3CCC(C(=O)N4CCN(c5ccccn5)CC4)CC3)c(C)o2)cc1 do in these assays?
Ecoli WT expand: 15.0; Fibroblast inh: 95.5; Ecoli tolC: 9.3; Jurkat tox 60K: 21.0; H69AR growth 86K: 38.7*; HUVEC prolif 384: 31.3

Results for O=C(Nc1ccccc1-c1ccccc1NC(=O)c1ccco1)c1ccco1 ?
Fibroblast inh: 101.8; H69AR growth 86K: 39.8*; HUVEC prolif 384: 89.9

Results for CC1CC(C)CN(C(=O)c2cc3c(s2)CCC3)C1 (configuration not stated) ?
Ecoli WT expand: 10.0

Screens from PubChem BioAssay.
